High-throughput results deposited in PubChem BioAssay by several laboratories.
Hits are enriched below; roughly 2% of the tested compounds scored in any of these assays.
TRPML3 ag: activates the human TRPML3 channel; activation, % at 3 µM; Q8TDD5; hit rate 0.29% among 220,000; HEK293 TRPML3-YFP, Fluo-8 calcium fluorescence; 100% = the carbachol control signal;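 active = activation above its plate's cutoff, the mean activation of the plate's test wells plus 3 SD, cut at about 12% in these data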;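 note: 0% = DMSO only wells and 100% = carbachol wells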
Target sequence (Q8TDD5 whole entry, looked up): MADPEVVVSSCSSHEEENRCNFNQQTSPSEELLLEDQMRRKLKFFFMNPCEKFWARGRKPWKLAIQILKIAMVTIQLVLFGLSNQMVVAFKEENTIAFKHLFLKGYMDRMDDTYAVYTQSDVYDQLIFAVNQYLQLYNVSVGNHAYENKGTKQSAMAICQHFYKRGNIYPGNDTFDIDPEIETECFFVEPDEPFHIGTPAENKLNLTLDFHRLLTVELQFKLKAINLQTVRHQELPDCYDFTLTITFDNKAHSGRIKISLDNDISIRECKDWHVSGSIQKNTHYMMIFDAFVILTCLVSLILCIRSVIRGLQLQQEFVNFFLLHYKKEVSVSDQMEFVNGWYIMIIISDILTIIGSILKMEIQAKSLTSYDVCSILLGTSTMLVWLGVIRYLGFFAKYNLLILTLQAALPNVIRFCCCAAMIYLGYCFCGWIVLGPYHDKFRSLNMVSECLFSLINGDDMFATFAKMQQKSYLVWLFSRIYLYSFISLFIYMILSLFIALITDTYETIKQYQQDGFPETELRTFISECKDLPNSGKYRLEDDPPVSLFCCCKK
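Test system – HEK293 line with stable expression of human TRPML3-YFP channel · Control set – carbachol 87 µM final as high control (100%), DMSO as low control (0%) · Signal – Fluo-8 calcium dye fluorescence, ex 470-495, em 515-575 nm · Incubation – 1-h 37 °C dye load, 5-s basal, 120-s post-compound reads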
CRFR2-BP antag: blocks CRF-induced signaling of the CRF-BP/CRF-R2 complex | HEK293 CRF-R2/CRF-BP, CRF-induced calcium fluorescence | inhibition, % at 11.8 µM | hit rate 0.59% among 350,000 | AID 588475;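 active = inhibition of the ligand-induced calcium signal above about 50% at the single tested concentration, limit read from the data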
GPR7 antag: blocks human GPR7 receptor signaling. GPR7-expressing cells, fluorescence antagonist assay. hit rate 1.1% among 290,000. P48145. inhibition, % at 4.4 µM; in the data active = inhibition above about 16%, passing the limit was not always enough;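 note: cells stimulated with the agonist NPW; 0% = agonist with vehicle and 100% = vehicle without agonist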
CRFBP-R2 agonist: CRF-BP/CRF-R2 complex agonism | HEK293 CRF-R2/CRF-BP, calcium dye fluorescence (FLIPR); percent of saturating CRF peptide response | hit rate 0.46% among 350,000 | activation, % at 13.2 µM;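 active = activation of at least 50%, plus an integration ratio under a set limit after plate pattern correction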;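 note: plate controls were neutral control wells without compound for no effect and CRF at EC100 for full effect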
TRPN1 ag: activates the zebrafish TRPN1 channel; hit rate 0.18% among 220,000; HEK293 zebrafish TRPN1-YFP, Fluo-8 calcium fluorescence; 100% = response to 87 µM carbachol; AID 1424; activation, % at 3 µM;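 active = activation above its plate's cutoff, the mean activation of test wells on that plate plus 3 SD, cut at about 19% in these data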;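 note: 0% = DMSO alone and 100% = 87 µM carbachol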
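Material: zebrafish TRPN1-YFP in HEK293 cells; Doses: single test compound dose, 3 µM nominal, 0.3% DMSO; Timing: dye loading 1 h at 37 °C, then 30 min room temperature; Technique: intracellular calcium fluorescence with Fluo-8; Benchmarks: high carbachol 87 µM, low DMSO alone.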
* hit, by the source's call; ! = not active in a repeat.

For CCn1c(=O)c(CCC(=O)N2CCN(c3ccccn3)CC2)c(C)c2c(C)nn(-c3cccc(C)c3)c21 the results were CRFR2-BP antag 7.4, GPR7 antag -18.6 and CRFBP-R2 agonist 5.1.
COc1cc(/C=C2\NC(=S)N(C)C2=O)ccc1O was read as TRPML3 ag 2.0, CRFR2-BP antag -12.6, GPR7 antag 6.2, CRFBP-R2 agonist 4.7 and TRPN1 ag 2.6.
O=C(Nc1ccc2c(c1)OCO2)c1cnc(Cl)c(Cl)c1 was read as CRFR2-BP antag -42.4 and CRFBP-R2 agonist -3.8.
N#Cc1cccc(C(c2nnnn2C2CCCC2)N2CCC(Cc3ccccc3)CC2)c1 (configuration not stated) was read as TRPML3 ag 0.7, CRFR2-BP antag -7.6, GPR7 antag -2.7, CRFBP-R2 agonist 4.3 and TRPN1 ag -0.6.
CCN(CC)c1ccc2cc(C(N)=O)c(=N)oc2c1 was read as TRPML3 ag 0.8, CRFR2-BP antag -249.2, GPR7 antag -1.9, CRFBP-R2 agonist 258.2* and TRPN1 ag 0.5.
`CCOC(=O)CS(=O)(=O)c1nc(-c2ccccc2)cc(C(F)(F)F)n1` gave TRPML3 ag -0.7, CRFR2-BP antag 12.8, GPR7 antag 38.6*, CRFBP-R2 agonist 17.0 and TRPN1 ag 9.9.
c1nnc(NCNc2nncs2)s1 was read as CRFR2-BP antag -6.1 and CRFBP-R2 agonist 59.8*.
`COC(=O)C1=C(C(=O)c2ccc(C)cc2)C(c2ccc(O)c(OC)c2)n2nnnc2N1` (configuration not stated) gave TRPML3 ag 1.6, CRFR2-BP antag -4.2, GPR7 antag -14.2, CRFBP-R2 agonist -0.3 and TRPN1 ag 1.8.
CCCCCCCCCCCCCCCC[n+]1cccc(C(=O)N(CC)CC)c1 was read as TRPML3 ag 0.5, CRFR2-BP antag 11.6, GPR7 antag 9.5, CRFBP-R2 agonist 104.3*! and TRPN1 ag 3.1.
CCOC(=O)CCS(=O)(=O)c1nc(-c2ccccc2)cc(C(F)(F)F)n1 was read as TRPML3 ag 1.3, CRFR2-BP antag -5.4, GPR7 antag 25.6*, CRFBP-R2 agonist 7.2 and TRPN1 ag 0.2.
Screening COc1ccc(C(=S)N2CCN(c3cccc(Cl)c3)CC2)c(OC)c1 returned TRPML3 ag 0.0, CRFR2-BP antag 7.2, GPR7 antag 28.1*, CRFBP-R2 agonist -0.9 and TRPN1 ag -1.4.
For Cc1noc(C)c1COC(=O)Cc1ccc(Cl)c(Cl)c1 the results were TRPML3 ag -1.2, CRFR2-BP antag 62.5*, GPR7 antag 2.9, CRFBP-R2 agonist -2.2 and TRPN1 ag -2.1.
Screening N#Cc1c(N)n(-c2ccccc2N)c2nc3ccccc3nc12 returned TRPML3 ag 0.8, CRFR2-BP antag 19.2, GPR7 antag -11.2, CRFBP-R2 agonist -5.2 and TRPN1 ag 0.9.
For CCOC(=O)Cn1c(=N)n(CCOc2ccc(OC)cc2)c2ccccc21 the results were TRPML3 ag 0.8, CRFR2-BP antag -20.6, GPR7 antag 4.3, CRFBP-R2 agonist 1.2 and TRPN1 ag 0.4.
`O=C(CNc1ccc(Br)cc1)Nc1ccc(S(=O)(=O)N2CCCCC2)cc1` gave CRFR2-BP antag -7.7 and CRFBP-R2 agonist -0.4.
`CC(=O)NC(Cc1ccc(C(C)C)cc1)C(=O)NC1CCN(C(=O)c2cccc(C)c2)CC1` (configuration not stated) gave TRPML3 ag 0.6, CRFR2-BP antag 53.4*, GPR7 antag -11.8, CRFBP-R2 agonist 1.1 and TRPN1 ag 0.2.
Screening CC1/C(=N/O)CC(c2ccccc2)NC1c1ccccc1 (configuration not stated) returned TRPML3 ag -0.1, CRFR2-BP antag -2.8, GPR7 antag 3.5, CRFBP-R2 agonist -1.3 and TRPN1 ag -0.9.
Screening O=C(NC1CCCCC1)C1CC(=O)N(c2ccccc2)C1 (configuration not stated) returned CRFR2-BP antag -12.4, GPR7 antag -1.6 and CRFBP-R2 agonist -0.6.
`CCN(CC(=O)Nc1ccc(OC)cc1)C(=O)c1cccc(S(=O)(=O)N2CCN(c3ccccc3)CC2)c1` gave CRFR2-BP antag 14.0 and CRFBP-R2 agonist 3.6.
`N#C/C(=C\c1ccccn1)c1nc2ccccc2s1` gave TRPML3 ag 7.5, CRFR2-BP antag -221.9, GPR7 antag 21.3*, CRFBP-R2 agonist 81.7* and TRPN1 ag 26.2*.
`C[C@@H]1CCCCO[C@@H](CN(C)CC2CC2)[C@@H](C)CN([C@H](C)CO)C(=O)c2cc(N(C)C)ccc2O1` gave CRFR2-BP antag 65.7* and CRFBP-R2 agonist 0.5.
Screening O=C(NCc1ccccc1Br)c1cccc2c1C(=O)c1ccc(N3CCC(Cc4ccccc4)CC3)cc1S2(=O)=O returned CRFR2-BP antag -34.5 and CRFBP-R2 agonist 60.6*.
Screening Cc1ccc(N2CC(C(=O)NC3CCCCCC3)CC2=O)cc1 (configuration not stated) returned CRFR2-BP antag 1.1 and CRFBP-R2 agonist -0.2.
`CS(=O)(=O)c1ccc(C(=O)CN2C(=O)NC3(CCCc4ccccc43)C2=O)cc1` (configuration not stated) gave CRFR2-BP antag 53.4* and CRFBP-R2 agonist 0.4.
For OC(C#CCN1CCCCCC1)(c1ccccc1)c1cccnc1 (configuration not stated) the results were TRPML3 ag 0.6, CRFR2-BP antag 117.2*, GPR7 antag -7.7, CRFBP-R2 agonist -1.0 and TRPN1 ag -0.4.
Screening COc1ccc(OC(=O)c2ccc(Cl)cc2)c(C(C)=O)c1 returned TRPML3 ag 1.2, CRFR2-BP antag 51.5*, GPR7 antag -5.7, CRFBP-R2 agonist 0.2 and TRPN1 ag 0.9.
N#C/C(=C\c1ccc(-c2ccc(F)cc2)o1)C(=O)Nc1nc(-c2cccs2)cs1 was read as TRPML3 ag 0.2, CRFR2-BP antag -19.9, GPR7 antag 19.9, CRFBP-R2 agonist 10.3 and TRPN1 ag 1.2.
`N#C/C(=C(/O)c1ccc(C(=O)c2ccccc2)cc1)c1nc2ccccc2[nH]1` gave TRPML3 ag -0.6, CRFR2-BP antag -10.7, GPR7 antag -1.7, CRFBP-R2 agonist 2.7 and TRPN1 ag 0.3.
Screening CCNC(=S)Nc1cc(OC)c(NC(=O)c2ccco2)cc1OC returned TRPML3 ag 0.5, CRFR2-BP antag 73.3*, GPR7 antag -0.5, CRFBP-R2 agonist -6.2 and TRPN1 ag 1.1.
CC(C)C1Nc2c(O)cc(Cl)c([N+](=O)[O-])c2C2C=CCC21 (configuration not stated) was read as TRPML3 ag 6.8, CRFR2-BP antag 59.5*, GPR7 antag -5.0, CRFBP-R2 agonist 33.2 and TRPN1 ag 13.8.
Screening CC(=O)Nc1cc2ccccc2oc1=O returned TRPML3 ag 1.5, CRFR2-BP antag 0.1, GPR7 antag -7.2, CRFBP-R2 agonist 1.5 and TRPN1 ag 0.4.
For Cc1ccc2nc(Cl)c(/C=C/C(=O)c3ccco3)cc2c1 the results were TRPML3 ag 0.4, CRFR2-BP antag 101.3*, GPR7 antag -6.6, CRFBP-R2 agonist 0.2 and TRPN1 ag -1.1.
CN(C)c1ccc(/C=C2\SC(N3CCCCC3)=NC2=O)cc1 was read as CRFR2-BP antag -59.2, GPR7 antag -7.9 and CRFBP-R2 agonist 51.0*.
